Laboratory results reported in ChEMBL document CHEMBL2331279, “Rational design and synthesis of 4-substituted 2-pyridin-2-ylamides with inhibitory effects on SH2 domain-containing inositol 5'-phosphatase 2 (SHIP2)” (Eur J Med Chem, 2013).
Active and inactive are the calls of the source. The rule behind the calls is not given here.

target: T1, Phosphatidylinositol 3,4,5-trisphosphate 5-phosphatase 2 (Mus musculus) (UniProt Q6P549); experiment: Inhibition of SHIP2 in mouse 3T3L1 cells assessed as reduction of TNF-alpha induced decrease in insulin-stimulated Akt phosphorylation at Thr308 at 10 uM treated for 15 mins after TNF alpha challenge for 16 hrs and prior to insulin stimulation measured after 2 hrs by Western blot analysis; assay type: cell-based; conditions: 3T3-L1
T1 sequence (whole entry): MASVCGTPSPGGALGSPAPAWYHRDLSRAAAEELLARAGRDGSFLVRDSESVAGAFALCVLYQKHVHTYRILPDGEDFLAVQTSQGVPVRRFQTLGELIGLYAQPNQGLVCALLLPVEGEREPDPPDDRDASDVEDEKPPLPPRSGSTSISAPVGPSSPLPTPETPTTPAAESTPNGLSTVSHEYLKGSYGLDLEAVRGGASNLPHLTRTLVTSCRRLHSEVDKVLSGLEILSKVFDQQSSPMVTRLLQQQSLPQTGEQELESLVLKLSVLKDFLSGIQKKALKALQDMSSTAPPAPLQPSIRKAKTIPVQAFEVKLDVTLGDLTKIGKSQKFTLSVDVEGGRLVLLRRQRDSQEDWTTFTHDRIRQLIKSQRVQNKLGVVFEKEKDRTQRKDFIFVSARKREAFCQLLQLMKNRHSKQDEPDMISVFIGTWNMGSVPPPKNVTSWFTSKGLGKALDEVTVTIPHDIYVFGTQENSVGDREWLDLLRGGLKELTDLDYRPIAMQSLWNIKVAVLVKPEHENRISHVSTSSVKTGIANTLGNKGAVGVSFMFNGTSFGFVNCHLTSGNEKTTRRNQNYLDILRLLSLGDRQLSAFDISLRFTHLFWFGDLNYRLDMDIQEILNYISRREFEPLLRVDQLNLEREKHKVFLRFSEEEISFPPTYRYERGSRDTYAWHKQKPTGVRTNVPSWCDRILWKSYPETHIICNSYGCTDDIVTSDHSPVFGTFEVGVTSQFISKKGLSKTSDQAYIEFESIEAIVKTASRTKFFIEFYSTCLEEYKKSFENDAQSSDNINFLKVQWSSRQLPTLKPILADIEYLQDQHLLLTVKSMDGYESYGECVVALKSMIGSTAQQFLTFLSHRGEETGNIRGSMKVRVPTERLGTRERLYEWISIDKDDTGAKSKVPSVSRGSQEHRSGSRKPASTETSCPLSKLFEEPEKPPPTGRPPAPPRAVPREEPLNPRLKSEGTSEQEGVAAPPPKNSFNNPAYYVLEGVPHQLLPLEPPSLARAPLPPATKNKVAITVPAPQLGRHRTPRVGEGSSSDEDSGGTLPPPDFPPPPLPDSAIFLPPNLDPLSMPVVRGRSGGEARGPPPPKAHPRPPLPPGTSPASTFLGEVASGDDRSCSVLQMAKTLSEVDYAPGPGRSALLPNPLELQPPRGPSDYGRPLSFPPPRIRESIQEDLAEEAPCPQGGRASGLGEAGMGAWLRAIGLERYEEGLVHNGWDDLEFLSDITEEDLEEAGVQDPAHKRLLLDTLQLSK
How it was run: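 3T3-L1 fibroblasts differentiated into adipocytes, then serum-starved 16 h with TNFα 20 ng/mL. Treated with compound 10 µM or 0.1% DMSO for 15 min, then stimulated with 17 nM insulin at 37 °C for 2 h. Cells lysed on ice at pH 7.5 and Thr308 phospho-Akt measured by western blot. Results given as fold change versus TNFα+insulin control. Mean ± SE.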

Row | inhibition | Compound
1 | Active | O=C(Cc1c(F)cccc1F)Nc1cc(COCc2ccc(F)cc2)ccn1
2 | Active | O=C(Cc1c(F)cccc1F)Nc1cc(OCc2ccc(F)cc2)ccn1
3 | Active | O=C(Cc1ccccc1)Nc1cc(OCc2ccc(F)cc2)ccn1
4 | Active | O=C(CCc1ccccc1)Nc1cc(COCc2ccccc2)ccn1
5 | Active | O=C(CCc1ccccc1)Nc1cc(COCc2ccc(Cl)cc2)ccn1
6 | Active | O=C(Cc1cc(F)cc(F)c1)Nc1cc(COCc2ccc(F)cc2)ccn1
7 | Active | O=C(CCc1ccccc1)Nc1cc(OCc2ccc(Cl)cc2)ccn1
8 | Active | O=C(Cc1ccccc1)Nc1cc(COCc2ccc(Cl)cc2)ccn1
9 | Active | O=C(CCc1ccccc1)Nc1cc(COCc2ccc(F)cc2)ccn1
10 | Active | O=C(Cc1ccccc1C(F)(F)F)Nc1cc(OCc2ccc(Cl)cc2)ccn1
11 | Active | O=C(Cc1ccc(F)cc1)Nc1cc(OCc2ccc(F)cc2)ccn1

target: T2, Phosphatidylinositol 3,4,5-trisphosphate 5-phosphatase 2 (Homo sapiens, UniProt O15357); experiment: Inhibition of SHIP2 (unknown origin); conditions: not given
T2 sequence (O15357 whole entry): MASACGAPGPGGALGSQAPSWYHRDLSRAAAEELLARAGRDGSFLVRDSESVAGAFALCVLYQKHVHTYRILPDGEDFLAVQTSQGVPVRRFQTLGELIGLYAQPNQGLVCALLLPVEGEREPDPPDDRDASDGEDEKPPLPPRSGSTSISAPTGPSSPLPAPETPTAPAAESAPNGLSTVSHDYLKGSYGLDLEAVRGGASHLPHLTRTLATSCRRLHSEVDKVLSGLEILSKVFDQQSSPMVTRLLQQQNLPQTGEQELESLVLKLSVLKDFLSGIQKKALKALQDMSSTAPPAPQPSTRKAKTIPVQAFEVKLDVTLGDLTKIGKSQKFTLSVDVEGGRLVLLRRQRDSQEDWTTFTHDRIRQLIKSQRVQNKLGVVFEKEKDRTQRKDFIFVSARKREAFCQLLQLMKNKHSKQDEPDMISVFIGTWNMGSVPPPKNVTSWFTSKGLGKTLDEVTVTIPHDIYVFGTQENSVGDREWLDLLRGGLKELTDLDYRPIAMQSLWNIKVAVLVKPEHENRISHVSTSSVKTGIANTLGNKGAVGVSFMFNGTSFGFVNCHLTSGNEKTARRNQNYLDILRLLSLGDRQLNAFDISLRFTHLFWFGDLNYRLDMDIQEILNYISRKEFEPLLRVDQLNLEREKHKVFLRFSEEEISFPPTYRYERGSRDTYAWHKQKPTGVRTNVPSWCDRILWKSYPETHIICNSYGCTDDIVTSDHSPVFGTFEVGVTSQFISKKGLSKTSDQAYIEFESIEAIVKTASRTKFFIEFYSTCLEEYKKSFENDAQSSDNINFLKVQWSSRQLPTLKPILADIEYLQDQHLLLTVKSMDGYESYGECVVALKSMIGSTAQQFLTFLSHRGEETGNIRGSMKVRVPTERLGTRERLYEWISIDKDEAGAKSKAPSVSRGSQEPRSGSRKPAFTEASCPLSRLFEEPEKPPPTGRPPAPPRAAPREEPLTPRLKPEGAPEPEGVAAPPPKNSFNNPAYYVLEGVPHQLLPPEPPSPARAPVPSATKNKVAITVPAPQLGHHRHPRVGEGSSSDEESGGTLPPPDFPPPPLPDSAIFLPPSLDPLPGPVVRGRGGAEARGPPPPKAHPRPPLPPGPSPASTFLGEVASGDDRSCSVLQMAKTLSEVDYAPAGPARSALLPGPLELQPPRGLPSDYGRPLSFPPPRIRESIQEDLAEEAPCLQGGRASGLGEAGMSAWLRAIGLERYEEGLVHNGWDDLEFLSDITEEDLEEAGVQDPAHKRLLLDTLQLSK

Row | IC50 [µM] | Compound
12 | 1.1 | CC(C)N(CCNc1ccc(-c2cc(-c3ccc(F)cc3)n(-c3ccc(Cl)c(Cl)c3)n2)cn1)C(C)C
